Assay results gathered from unrelated publications.
Each line is one published result; the experiments were not run side by side. pIC50: −log10 of the molar value.
Cell line: U-251
Observed: cell growth or viability

COc1ccc(C(=O)/C=C/c2cccc(Br)c2)cc1S(N)(=O)=O — inhibition (SRB; 10 µM): 198%
Cc1cc(NC(=O)c2cccc3cc(-c4cccc5[nH]nc(N)c45)ccc23)ccc1F — pIC50 (CCK-8; 72 h): < 4.70
O=C1Nc2ccccc2C1=NNc1nnc2n1N=C(c1ccccc1)CS2 — inhibition (SRB; 10 µM): 50%
CC(=O)O[C@H]1C(=O)[C@@]2(C)[C@H]([C@H](OC(=O)c3ccccc3)[C@]3(O)C[C@H](OC(=O)[C@H](O)[C@@H](NC(=O)c4ccccc4)c4ccccc4)C(C)=C1C3(C)C)[C@]1(OC(C)=O)CO[C@@H]1C[C@@H]2O — IC50: 0.5 µg/mL
COc1cc(-c2ccc(-c3ccc(C(=N)N)nc3)s2)cc(OC)c1OC — GI50 (SRB): 1740 nM
COc1nc(OCc2cccc(-c3ccccc3)c2C)ccc1CNCCNC(C)=O — pIC50 (MTT): 5.37
COc1ccc(-c2ccc(-c3ccc(C(=N)N)nc3)s2)cc1 — GI50 (SRB): 1810 nM
COc1ccc(C(=O)/C=C/c2cccnc2)cc1S(N)(=O)=O — inhibition (SRB; 10 µM): 89%
COc1cccc(Oc2ccccc2NC(=O)CNC(=O)c2cccc3ccccc23)c1 — GI50 (SRB; 48 h): 240 nM
